Measurements published in ChEMBL document CHEMBL1914430, “Synthesis of some new 1,3,5-trisubstituted pyrazolines bearing benzene sulfonamide as anticancer and anti-inflammatory agents” (Bioorg Med Chem Lett, 2011).

Tests used:
Assay type in all cases: functional
LOX IMVI = assay: Anticancer activity against human LOXIMVI cells after 48 hrs
Method in brief: (§1)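 NCI Drug Evaluation Branch 60-cell-line screen across leukemia, melanoma, lung, colon, CNS, ovarian, renal, prostate and breast panels. The incubation period is 48 h. Parameters are derived from dose–response data: GI50 is the concentration giving 50% decrease in net growth, TGI is total growth inhibition, and LC50 is net 50% loss of initial cells. Values beyond the tested range are reported as greater or less than the maximum or minimum concentration.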

RXF 393 = assay: Anticancer activity against human RXF393 cells after 48 hrs; settings: RXF 393, 48 h
Method in brief: (§2)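 NCI 60-line panel protocol with a 48 h incubation. Per line: GI50 = concentration giving 50% decrease in net cell growth; TGI = total growth inhibition; LC50 = net 50% loss of initial cells. When the level was not reached or was exceeded, the value is given as greater or less than the highest or lowest concentration tested.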

NCI-H23 = assay: Anticancer activity against human NCI-H23 cells after 48 hrs; settings: NCI-H23, 48 h; method in brief: as §2
SK-OV-3 = assay: Anticancer activity against human SKOV3 cells after 48 hrs; settings: SK-OV-3, 48 h; method in brief: as §2
KM12 = assay: Anticancer activity against human KM12 cells after 48 hrs; settings: KM12, 48 h; method in brief: as §1
SNB-75 = assay: Anticancer activity against human SNB75 cells after 48 hrs; settings: SNB-75, 48 h; method in brief: as §2
RPMI-8226 = assay: Anticancer activity against human RPMI8226 cells after 48 hrs; settings: RPMI-8226, 48 h; method in brief: as §2
COLO 205 = assay: Anticancer activity against human COLO205 cells after 48 hrs; settings: COLO 205, 48 h; method in brief: as §1
NCI-H322M = assay: Anticancer activity against human NCI-H322M cells after 48 hrs; method in brief: as §2
SF-268 = assay: Anticancer activity against human SF268 cells after 48 hrs; settings: SF-268, 48 h; method in brief: as §2
NCI/ADR-RES = assay: Anticancer activity against human NCI/ADR-RES cells after 48 hrs; method in brief: as §2
SK-MEL-2 = assay: Anticancer activity against human SK-MEL-2 cells after 48 hrs; settings: SK-MEL-2, 48 h; method in brief: as §2
BT-549 = assay: Anticancer activity against human BT549 cells after 48 hrs; settings: BT-549, 48 h; method in brief: as §1
CAKI-1 = assay: Anticancer activity against human Caki1 cells after 48 hrs; settings: CAKI-1, 48 h; method in brief: as §1
OVCAR-3 = assay: Anticancer activity against human OVCAR3 cells after 48 hrs; settings: OVCAR-3, 48 h; method in brief: as §2
OVCAR-8 = assay: Anticancer activity against human OVCAR8 cells after 48 hrs; settings: OVCAR-8, 48 h; method in brief: as §2
A498 = assay: Anticancer activity against human A498 cells after 48 hrs; settings: A498, 48 h; method in brief: as §1
SW-620 = assay: Anticancer activity against human SW620 cells after 48 hrs; settings: SW-620, 48 h; method in brief: as §2
Rattus norvegicus = assay: Antiinflammatory activity in Wistar rat assessed as inhibition of carrageenan-induced hind paw edema at 20 mg/kg, po administered 30 mins before carrageenan challenge measured after 5 hrs by plethysmometer
Method in brief: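 Wistar rats of either sex, 150–175 g, fasted 16 h, n = 6 per group. Compound given orally at 20 mg/kg as a suspension in 1% CMC in water (10 mL/kg); controls got vehicle only. After 30 min, 0.1 mL of 1% carrageenan in saline was injected subplantar into the left hind paw. Paw volume was measured by plethysmometer at 0, 3 and 5 h. Inhibition = (1 − Vt/Vc) × 100, reported as mean ± SEM.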

HL-60(TB) = assay: Anticancer activity against human HL-60(TB) cells after 48 hrs; settings: HL-60, 48 h
Method in brief: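 NCI 60-cell-line panel protocol: cells exposed to compound for 48 h. Initial one-dose screen at 10⁻⁵ M. GI50 = concentration giving 50% decrease in net cell growth. TGI = concentration giving total growth inhibition. LC50 = concentration giving net 50% loss of initial cells at the end of incubation. A value not reached or exceeded is reported as greater or less than the highest or lowest concentration tested.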

SK-MEL-28 = assay: Anticancer activity against human SK-MEL-28 cells after 48 hrs; settings: SK-MEL-28, 48 h; method in brief: as §2
SNB-19 = assay: Anticancer activity against human SNB19 cells after 48 hrs; settings: SNB-19, 48 h; method in brief: as §2
UACC-62 = assay: Anticancer activity against human UACC62 cells after 48 hrs; settings: UACC-62, 48 h
Method in brief: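 NCI ~60 human tumour cell line panel with a 48 h incubation. GI50 is the concentration giving a 50% fall in net growth, TGI gives total growth inhibition, and LC50 gives a net 50% loss of initial cells. An effect not reached or exceeded is reported as greater or less than the highest or lowest concentration tested.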

NCI-H522 = assay: Anticancer activity against human NCI-H522 cells after 48 hrs; settings: NCI-H522, 48 h; method in brief: as §2
HOP-62 = assay: Anticancer activity against human HOP62 cells after 48 hrs; settings: HOP-62, 48 h; method in brief: as §1
OVCAR-5 = assay: Anticancer activity against human OVCAR5 cells after 48 hrs; settings: OVCAR-5, 48 h; method in brief: as §2
OVCAR-4 = assay: Anticancer activity against human OVCAR4 cells after 48 hrs; settings: OVCAR-4, 48 h; method in brief: as §2
[1] = read-out: LC50 (the source's name)

SMILES: Cc1cc(O)c(C2=NN(c3ccc(S(N)(=O)=O)cc3)C(c3ccccc3Cl)C2)cc1Cl (stereo unspecified)
- GI50 (LOX IMVI): 1.78 µM
- TGI (LOX IMVI): 3.21 µM
- CC50 (LOX IMVI; [1]): 5.8 µM
- GI50 (RXF 393): 3.09 µM
- LC50 (RXF 393): > 100 µM
- TGI (RXF 393): 8.22 µM
- GI50 (NCI-H23): 1.79 µM
- LC50 (concentration killing 50% of initial cells) (NCI-H23): 7.13 µM
- TGI (NCI-H23): 3.58 µM
- GI50 (SK-OV-3): 3.63 µM
- TGI (SK-OV-3): 10.4 µM
- CC50 (SK-OV-3; [1]): 32.3 µM
- GI50 (KM12): 1.98 µM
- TGI (KM12): 3.66 µM
- GI50 (SNB-75): 2.23 µM
- TGI (SNB-75): 8.83 µM
- CC50 (SNB-75; [1]): 63.6 µM
- GI50 (RPMI-8226): 2.97 µM
- LC50 (concentration for net 50% loss of initial cells) (RPMI-8226): > 100 µM
- TGI (RPMI-8226): 8.35 µM
- GI50 (COLO 205): 1.81 µM
- LC50 (concentration giving net 50% loss of initial cells) (COLO 205): 6.03 µM
- TGI (COLO 205): 3.31 µM
- GI50 (NCI-H322M): 2.19 µM
- LC50 (net 50% loss of initial cells) (NCI-H322M): 22 µM
- TGI (NCI-H322M): 5.06 µM
- GI50 (SF-268): 1.92 µM
- TGI (SF-268): 3.72 µM
- GI50 (NCI/ADR-RES): 2.7 µM
- TGI (NCI/ADR-RES): 6.85 µM
- CC50 (NCI/ADR-RES; [1]): 38.8 µM
- GI50 (SK-MEL-2): 11.9 µM
- LC50 (SK-MEL-2): 81.1 µM
- TGI (SK-MEL-2): 31 µM
- GI50 (BT-549): 2.16 µM
- TGI (BT-549): 4.74 µM
- CC50 (BT-549; [1]): 18.3 µM
- GI50 (CAKI-1): 1.78 µM
- LC50 (concentration giving 50% net loss of initial cells) (CAKI-1): 8.95 µM
- TGI (CAKI-1): 3.99 µM
- GI50 (OVCAR-3): 1.89 µM
- LC50 (concentration giving 50% net loss of initial cells) (OVCAR-3): 6.77 µM
- TGI (OVCAR-3): 3.58 µM
- GI50 (OVCAR-8): 2.94 µM
- TGI (OVCAR-8): 11.2 µM
- CC50 (OVCAR-8; [1]): > 100 µM
- GI50 (A498): 5.01 µM
- TGI (A498): 20.5 µM
- CC50 (A498; [1]): 61.4 µM
- GI50 (SW-620): 1.97 µM
- TGI (SW-620): 4.1 µM
- inhibition in vivo at 20 mg/kg (Rattus norvegicus): 71.4%
- GI50 (HL-60(TB)): 3.44 µM
- LC50 (HL-60(TB)): > 100 µM
- TGI (HL-60(TB)): 100 µM
- GI50 (SK-MEL-28): 3.39 µM
- TGI (SK-MEL-28): 12.3 µM
- CC50 (SK-MEL-28; [1]): 52.9 µM
- GI50 (SNB-19): 3.54 µM
- TGI (SNB-19): 16.3 µM
- CC50 (SNB-19; [1]): 92.3 µM
- GI50 (UACC-62): 3.71 µM
- LC50 (UACC-62): 43.4 µM
- TGI (UACC-62): 14.4 µM
- GI50 (NCI-H522): 1.89 µM
- LC50 (concentration killing 50% of initial cells) (NCI-H522): 8.33 µM
- TGI (NCI-H522): 3.97 µM
- GI50 (HOP-62): 2.03 µM
- LC50 (concentration for 50% net loss of initial cells) (HOP-62): 8.53 µM
- TGI (HOP-62): 4.16 µM
- GI50 (OVCAR-5): 1.74 µM
- LC50 (OVCAR-5): 6.23 µM
- TGI (OVCAR-5): 3.3 µM
- GI50 (OVCAR-4): 2.73 µM
- LC50 (OVCAR-4): 40 µM
- TGI (OVCAR-4): 8.48 µM
